Screens from PubChem BioAssay.
RGS4 block = RGS4 inhibitors, primary screen, cell-based, HEK293 M3R inducible RGS4, calcium flux | Regulator of G-protein signaling 4 (Homo sapiens), P49798 | Fluo-4 calcium flux; hits give high values; triggered by carbachol at its EC20 | B-score at 10 µM | AID 463165, 2010 | actives 0.45% (n = 310,000);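 active = B-score, a plate-corrected calcium signal, over three deviations above library mean, with baseline fluorescence within five deviations of library mean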;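 note: RGS4 expression induced by doxycycline in cells with stable M3 receptor; B-score is computed from the integrated fluorescence ratio over baseline after carbachol; higher B-score means a larger calcium signal and so more RGS4 inhibition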
Target sequence (P49798 whole entry, looked up): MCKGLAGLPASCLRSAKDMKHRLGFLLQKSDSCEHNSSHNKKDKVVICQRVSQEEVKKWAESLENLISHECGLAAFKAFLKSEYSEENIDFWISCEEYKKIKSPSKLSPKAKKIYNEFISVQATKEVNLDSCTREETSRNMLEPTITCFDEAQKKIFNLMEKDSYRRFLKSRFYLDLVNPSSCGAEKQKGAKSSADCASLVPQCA
MrgX1 PAM = positive allosteric modulators of MrgX1, primary screen, HEK293 cells, Fluo-4 calcium flux; Mas-related G-protein coupled receptor member X1 (Homo sapiens), Q96LB2; AID 588675, 2011; FDSS; hits give high values; B-score at 10 µM; actives 0.63% (n = 310,000);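 active = plate-corrected calcium response at least 3 library SD above typical, normal starting fluorescence, not activating the receptor alone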;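 note: compound read alongside a low EC10 to EC30 dose of BAM8-22 agonist; peak minus trough fluorescence over baseline measured at the second addition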
Target sequence (Q96LB2 whole entry, looked up): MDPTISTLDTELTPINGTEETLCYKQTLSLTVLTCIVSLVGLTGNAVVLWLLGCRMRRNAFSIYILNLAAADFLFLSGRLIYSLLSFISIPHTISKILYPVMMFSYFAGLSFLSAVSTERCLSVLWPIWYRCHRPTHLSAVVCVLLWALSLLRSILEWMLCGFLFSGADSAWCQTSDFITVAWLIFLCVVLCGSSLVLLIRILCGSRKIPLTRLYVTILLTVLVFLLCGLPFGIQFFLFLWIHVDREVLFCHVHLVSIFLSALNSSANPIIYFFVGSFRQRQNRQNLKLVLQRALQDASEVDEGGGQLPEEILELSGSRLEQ
MrgX1 antag = antagonists of human MrgX1 receptor, primary screen, HEK293 cells, Fluo-4 calcium flux; BAM8-22 antagonism; hits give low values; Mas-related G-protein coupled receptor member X1 (Homo sapiens), Q96LB2; actives 1.3% (n = 310,000); AID 588676, 2011; B-score at 10 µM;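 active = calcium-response B-score plate-corrected more than 3 library SD below zero, starting fluorescence within 5 deviations, no agonist response on first addition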;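 note: peak minus trough fluorescence over baseline after final BAM8-22 challenge near maximal dose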
RGS4 act = RGS4 potentiators or activators, primary screen, cell-based, HEK293 M3R inducible RGS4, calcium flux; carbachol calcium flux Fluo4; hits give low values; B-score at 10 µM; actives 0.92% (n = 310,000);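 active = B-score of the integrated calcium signal more than 4 SD below the library mean, with starting fluorescence not abnormally high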;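 note: negative B-score means reduced calcium response which marks RGS4 activation or potentiation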
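Reagent: ECmax carbachol challenge; Test system: M3R-expressing HEK293 line, RGS4 induced by doxycycline; Schedule: overnight RGS4 induction, 30 min dye load 37 °C, 20 min compound RT; Detection: calcium dye Fluo4 fluorescence; Read-out: Agonist-evoked peak-minus-minimum fluorescence over baseline, integrated ratio, B score.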
MrgX1 ag = agonists of human MrgX1 receptor, primary screen, HEK293 cells, Fluo-4 calcium flux | Mas-related G-protein coupled receptor member X1 (Homo sapiens), Q96LB2 | Fluo-4 calcium fluorescence, agonist mode; hits give high values | B-score at 10 µM | actives 0.44% (n = 310,000) | AID 588627, 2011;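 active = calcium response B-score plate-corrected fluorescence ratio at least 3 library SD, with starting fluorescence B-score inside 5 SD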
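System – MrgX1-expressing HEK293 cells · Incubation – cells plated overnight, dye loaded 0.5 h 37 °C, 0.5 h room temperature · Technique – kinetic Fluo-4 NW fluorescence of intracellular calcium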
MrgX1 ant reconf = MrgX1 receptor antagonists, duplicate retest, confirmation, HEK293 cells, Fluo-4 calcium flux; BAM8-22 calcium flux; hits give low values; actives 19% (n = 2,300); remaining BAM8-22 calcium response % of control (hits give low values), % at 10 µM; shares compounds with MrgX1 antag;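 active = remaining agonist calcium response no higher than 100% minus 3 SD of agonist-only control wells, with starting fluorescence near control levels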;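 note: agonist BAM8-22 given at a near maximal EC90 to ECmax level; peak minus minimum fluorescence divided by baseline after agonist addition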
HEK293 Ca flux = nonspecific calcium signal in parental HEK293, confirmation, counter-screen for MrgX1 antagonist project, parental HEK293 cells, Fluo-4 calcium flux; shares compounds with MrgX1 antag; Fluo-4 calcium fluorescence, FDSS; fluorescence ratio F(max-min)/F0 at 10 µM; actives 2% (n = 4,000); AID 624111, 2012;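 active = duplicate-averaged calcium fluorescence ratio at least three times the standard deviation of buffer wells, a nonspecific response in parental cells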
HEK293 Ca counter = calcium response in parental HEK293 cells, primary screen, counter-screen for MrgX1 allosteric activator project, cell-based, Fluo-4 calcium flux, duplicate. shares compounds with MrgX1 antag. Fluo-4 fluorescence ratio; hits give high values. fluorescence ratio F(max-min)/F0 at 10 µM. actives 0.4% (n = 4,000). AID 624114, 2012;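 active = calcium fluorescence ratio, averaged over duplicates, at least 3 SD of the buffer-well ratio, meaning a nonspecific response in receptor-free cells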;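 note: untransfected parental HEK293 lacking MrgX1 used as counterscreen for MrgX1 allosteric activators; fluorescence change taken during the second addition on a kinetic imager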
HEK293 Ca cntr2 = calcium response in parental HEK293 cells, primary screen, counter-screen for MrgX1 agonist project, cell-based, Fluo-4 calcium flux, duplicate, agonist mode. shares compounds with MrgX1 antag. Fluo-4 calcium fluorescence (FDSS); hits give high values. fluorescence ratio F(max-min)/F0 at 10 µM. actives 8.7% (n = 4,000). AID 624115, 2012;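 active = calcium fluorescence ratio at least three times the spread of buffer wells, meaning a non-specific response in parental cells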
Large screens that a line does not name were inactive (follow-up assays come after a bar, where shown). Only some compounds are listed: those with a hit (about 3.5% of all), similar ones and a draw of the others.

C=C(C)COc1ccc(-c2[nH]ncc2-c2ccc(OC)cc2)c(O)c1	none
Cc1ccc(-c2nc3cccnc3o2)cc1NC(=O)COc1ccc(C(C)(C)C)cc1	MrgX1 antag -12, RGS4 act -8.2 | MrgX1 ant reconf 83% | HEK293 Ca flux inactive | HEK293 Ca counter inactive | HEK293 Ca cntr2 inactive
O=C(Nc1ccc(S(=O)(=O)N2CCc3ccccc32)cc1)c1ccco1	MrgX1 antag -4.8 | MrgX1 ant reconf inactive | HEK293 Ca flux inactive | HEK293 Ca counter inactive | HEK293 Ca cntr2 inactive
Cc1ccc(Nc2nc(=O)c3cccnc3s2)c(Br)c1	none
CCN(CC)CCN1C(=O)C(O)=C(C(=O)c2cc3cccc(OC)c3o2)C1c1ccc(F)cc1 (stereo not given)	none
Cc1nn2c(NCc3ccccn3)c3c(nc2c1-c1ccccc1)CCC3	none
CCOc1ccc(NC(=S)N2CCC(C(N)=O)CC2)cc1	none
COc1ccc(/C=N/n2c(N)nc3ccccc32)cc1OC	MrgX1 antag -8.6 (no result: RGS4 block, RGS4 act) | MrgX1 ant reconf inactive | HEK293 Ca flux inactive | HEK293 Ca counter inactive | HEK293 Ca cntr2 inactive
CC(NC(=O)COC(=O)CCc1ccccc1)c1ccccc1 (stereo not given)	none
COC(=O)C(Cc1c[nH]c2ccccc12)N1CCS(=O)(=O)CC1 (stereo not given)	MrgX1 antag -5.7 | MrgX1 ant reconf inactive | HEK293 Ca flux inactive | HEK293 Ca counter inactive | HEK293 Ca cntr2 inactive
CSc1nc2ccc(NC(=O)C3CCCO3)cc2s1 (stereo not given)	MrgX1 antag -6.78 | MrgX1 ant reconf inactive | HEK293 Ca flux inactive | HEK293 Ca counter inactive | HEK293 Ca cntr2 inactive
COC(=O)Oc1cncc(C(=O)O)c1	MrgX1 antag -5.2 | MrgX1 ant reconf inactive | HEK293 Ca flux inactive | HEK293 Ca counter inactive | HEK293 Ca cntr2 inactive
COCC(CN1CCN(C2=NS(=O)(=O)c3ccccc32)CC1)OC(=O)c1ccccc1 (stereo not given)	none
CC(C)NC(=O)CC1Nc2c3ccccc3nc(=S)n2C1=O (stereo not given)	MrgX1 antag -5.25 | MrgX1 ant reconf inactive | HEK293 Ca flux inactive | HEK293 Ca counter inactive | HEK293 Ca cntr2 inactive
O=c1c2ccccc2c(-c2n[nH]c(=S)o2)nn1Cc1ccccc1	none
COC(=O)c1ccc(C(=O)OC)c(NC(=O)COC(=O)c2ccccc2OC)c1	MrgX1 antag -6.7 | MrgX1 ant reconf 84% | HEK293 Ca flux inactive | HEK293 Ca counter inactive | HEK293 Ca cntr2 inactive
O=C1C=CC(=O)N1	none (no result: RGS4 block, RGS4 act)
Cc1ccc(Cl)cc1N1CCN(C(=O)CN(C2CCCCC2)S(C)(=O)=O)CC1	MrgX1 antag -12.2 | MrgX1 ant reconf inactive | HEK293 Ca flux inactive | HEK293 Ca counter inactive | HEK293 Ca cntr2 inactive
CN(c1ccccc1)S(=O)(=O)c1ccc(NC(=O)c2nc(S(C)(=O)=O)ncc2Cl)cc1	MrgX1 antag -5.7 | MrgX1 ant reconf inactive | HEK293 Ca flux inactive | HEK293 Ca counter inactive | HEK293 Ca cntr2 inactive
O=C(Nc1ccc2[nH]ccc2c1)c1ccccc1	MrgX1 antag -7.8 | MrgX1 ant reconf 84% | HEK293 Ca flux inactive | HEK293 Ca counter inactive | HEK293 Ca cntr2 inactive
O=[N+]([O-])c1cc(C(F)(F)F)ccc1NCCNC(=S)Nc1ccc(Cl)cc1	MrgX1 antag -10.8, RGS4 act -7.12 | MrgX1 ant reconf 71.8% | HEK293 Ca flux inactive | HEK293 Ca counter inactive | HEK293 Ca cntr2 inactive
COc1ccc(/C=C2/SC(=O)N(CCNC(=O)C3COc4ccccc4O3)C2=O)cc1 (stereo not given)	none
CCc1ccccc1NC(=O)CN1C(=O)c2ccccc2S1(=O)=O	none
Cc1cc([N+](=O)[O-])ccc1NC(=O)Nc1ccc(F)cc1F	none
CCNC(=S)N1CCN(c2nc(-c3cccc(OC)c3)cs2)CC1	none
O=C(Nc1ccccc1Cl)C1CCCN(c2ncnc3c2nc2n3CCCCC2)C1 (stereo not given)	none
CCn1cc(C(=O)NCCc2ccc(OC)cc2)c(=O)c2ccc(C)nc21	none
O=C(c1ccccc1-c1ccccc1)N1CCCCC1	MrgX1 antag -5.2 | MrgX1 ant reconf inactive | HEK293 Ca flux inactive | HEK293 Ca counter inactive | HEK293 Ca cntr2 inactive
NC(=O)C1CCN(C(=O)NC2CC(=O)N(c3ccc4c(c3)OCCO4)C2)CC1 (stereo not given)	MrgX1 antag -6.9 | MrgX1 ant reconf inactive | HEK293 Ca flux inactive | HEK293 Ca counter inactive | HEK293 Ca cntr2 inactive
O=C(NCCN1CCOCC1)c1ccc2c(c1)ncn2C1CCCCC1	MrgX1 antag -6.8 | MrgX1 ant reconf inactive | HEK293 Ca flux inactive | HEK293 Ca counter inactive | HEK293 Ca cntr2 inactive
C=CCOC(=O)c1ccc(N2CCN(c3ccccc3)CC2)nc1	none
COc1cc(NC(=O)CN2C(=O)C(C)N(c3ccc(C)cc3)C2=O)cc(OC)c1 (stereo not given)	MrgX1 antag -6.5 | MrgX1 ant reconf inactive | HEK293 Ca flux inactive | HEK293 Ca counter inactive | HEK293 Ca cntr2 inactive
CCOC(=O)c1ccccc1NC(=O)c1cn(-c2ccc(C)c(C)c2)c(=O)c2ccccc12	none
CCCNC(=O)c1cccc(NC(=O)C(C)C)c1	MrgX1 antag -7.27 | MrgX1 ant reconf inactive | HEK293 Ca flux inactive | HEK293 Ca counter inactive | HEK293 Ca cntr2 47.8
CCCc1nc2ccccc2c(=O)n1CC(=O)c1ccccc1	MrgX1 antag -5.8 | MrgX1 ant reconf inactive | HEK293 Ca flux inactive | HEK293 Ca counter inactive | HEK293 Ca cntr2 inactive
Cc1nn2c(NCCN3CCOCC3)c3c(nc2c1-c1ccccc1)CCCC3	MrgX1 antag -5.9 | MrgX1 ant reconf inactive | HEK293 Ca flux inactive | HEK293 Ca counter inactive | HEK293 Ca cntr2 inactive
